Results taken from ChEMBL document CHEMBL3352424, “Synthesis, biological evaluation and 3D-QSAR study of hydrazide, semicarbazide and thiosemicarbazide derivatives of 4-(adamantan-1-yl)quinoline as anti-tuberculosis agents” (Eur J Med Chem, 2014).
Values after ≈ are worked out from the molar mass of the structure shown.

Assays:
L929 = experiment: Cytotoxicity against mouse L929 cells assessed as reduction in cell viability up to 200 ug/ml after 5 days by MTT assay; format: cell-based; conditions: l929, 120 h
Procedure, shortened: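 MTT viability assay in mouse fibroblasts, run on compounds active against TB, with 200 µg/mL as the highest test concentration.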

[1] = test system: Mycobacterium tuberculosis; experiment: Antitubercular activity against Mycobacterium tuberculosis H37Rv strain by BACTEC 460 radiometric assay; format: functional, organism-based
[2] = test system: Mycobacterium tuberculosis; experiment: Antitubercular activity against Mycobacterium tuberculosis H37Rv strain at 6.25 ug/ml by microplate alamar blue assay; format: functional

Row | SMILES | Activity (L929) | IC50 [1] [µM] | MIC90 [1] [µg/mL] | inhibition at 6.25 µg/mL [2] [%] | MIC99 [1] [µg/mL]
1 | O=C(NNC(=S)Nc1ccc(OC(F)(F)F)cc1)c1cc(C23CC4CC(CC(C4)C2)C3)c2ccccc2n1 | Non-toxic | 1.45 | 6.25 (≈ 11.6 µM) | 89 | –
2 | COc1ccc(C)cc1NC(=S)NNC(=O)c1cc(C23CC4CC(CC(C4)C2)C3)c2ccccc2n1 | Non-toxic | 91.2 | 6.25 (≈ 12.5 µM) | 12 | –
3 | CC(C)(C)c1ccc(NC(=O)NNC(=O)c2cc(C34CC5CC(CC(C5)C3)C4)c3ccccc3n2)cc1 | Non-toxic | 22.4 | 6.25 (≈ 12.6 µM) | 37 | –
4 | C=CCCCCCCCCC(=O)NNC(=O)c1cc(C23CC4CC(CC(C4)C2)C3)c2ccccc2n1 | Non-toxic | 12.9 | 6.25 (≈ 12.8 µM) | 50 | –
5 | CCCCOc1ccc(NC(=O)NNC(=O)c2cc(C34CC5CC(CC(C5)C3)C4)c3ccccc3n2)cc1 | Non-toxic | 7.76 | 6.25 (≈ 12.2 µM) | 61 | –
6 | CC(=O)NNC(=O)c1cc(C23CC4CC(CC(C4)C2)C3)c2ccccc2n1 | Non-toxic | 324 | 6.25 (≈ 17.2 µM) | 5 | –
7 | O=C(NNC(=S)NC1CCCCC1)c1cc(C23CC4CC(CC(C4)C2)C3)c2ccccc2n1 | Non-toxic | – | 6.25 (≈ 13.5 µM) | 0 | –
8 | O=C(NNC(=S)Nc1ccccc1C(F)(F)F)c1cc(C23CC4CC(CC(C4)C2)C3)c2ccccc2n1 | Non-toxic | 2.88 | 6.25 (≈ 11.9 µM) | 79 | –
9 | CCc1cccc(CC)c1NC(=O)NNC(=O)c1cc(C23CC4CC(CC(C4)C2)C3)c2ccccc2n1 | Non-toxic | 33.9 | 6.25 (≈ 12.6 µM) | 27 | –
10 | CCCCCNC(=O)NNC(=O)c1cc(C23CC4CC(CC(C4)C2)C3)c2ccccc2n1 | Non-toxic | 11.7 | 6.25 (≈ 14.4 µM) | 55 | –
11 | O=C(NNC(=S)NCCc1ccccc1)c1cc(C23CC4CC(CC(C4)C2)C3)c2ccccc2n1 | Non-toxic | 14.5 | 6.25 (≈ 12.9 µM) | 47 | –
12 | CCCCCCNC(=O)NNC(=O)c1cc(C23CC4CC(CC(C4)C2)C3)c2ccccc2n1 | Non-toxic | 15.8 | 6.25 (≈ 13.9 µM) | 47 | –
13 | CCNC(=S)NNC(=O)c1cc(C23CC4CC(CC(C4)C2)C3)c2ccccc2n1 | Non-toxic | 5.89 | 6.25 (≈ 15.3 µM) | 72 | –
14 | COc1cc(NC(=S)NNC(=O)c2cc(C34CC5CC(CC(C5)C3)C4)c3ccccc3n2)cc(OC)c1OC | Non-toxic | 14.5 | 6.25 (≈ 11.4 µM) | 46 | –
15 | CCCCCCCCCCCCCCCCNC(=O)NNC(=O)c1cc(C23CC4CC(CC(C4)C2)C3)c2ccccc2n1 | Non-toxic | 56.2 | 6.25 (≈ 10.6 µM) | 16 | –
16 | O=C(NNC(=O)c1cc(C23CC4CC(CC(C4)C2)C3)c2ccccc2n1)Nc1cccc(F)c1 | Non-toxic | 3.8 | 6.25 (≈ 13.6 µM) | 78 | –
17 | Cc1cc(C)c(NC(=O)NNC(=O)c2cc(C34CC5CC(CC(C5)C3)C4)c3ccccc3n2)c(C)c1 | Non-toxic | 3.89 | 6.25 (≈ 12.9 µM) | 77 | –
18 | O=C(NNC(=O)c1cc(C23CC4CC(CC(C4)C2)C3)c2ccccc2n1)Nc1ccc(F)cc1 | Non-toxic | 6.46 | 6.25 (≈ 13.6 µM) | 68 | –
19 | O=C(NNC(=S)Nc1ccccc1)c1cc(C23CC4CC(CC(C4)C2)C3)c2ccccc2n1 | Non-toxic | 100 | 6.25 (≈ 13.7 µM) | 12 | –
20 | CCc1ccccc1NC(=S)NNC(=O)c1cc(C23CC4CC(CC(C4)C2)C3)c2ccccc2n1 | Non-toxic | 1.58 | 6.25 (≈ 12.9 µM) | 89 | –

Row | SMILES | Activity (L929) | IC50 [1] [µM] | MIC90 [1] [µg/mL] | inhibition at 6.25 µg/mL [2] [%] | MIC99 [1] [µg/mL]
21 | O=C(NNC(=O)c1cc(C23CC4CC(CC(C4)C2)C3)c2ccccc2n1)c1cccnc1 | Non-toxic | 5.13 | 6.25 (≈ 14.7 µM) | 74 | –
22 | O=C(NNC(=O)c1c(F)c(F)c(F)c(F)c1F)c1cc(C23CC4CC(CC(C4)C2)C3)c2ccccc2n1 | Non-toxic | 1.66 | 6.25 (≈ 12.1 µM) | 88 | –
23 | CO[C@H]1/C=C/O[C@@]2(C)Oc3c(C)c(O)c4c(O)c(c(/C=N/N5CCN(C)CC5)c(O)c4c3C2=O)NC(=O)/C(C)=C\C=C\[C@H](C)[C@H](O)[C@@H](C)[C@@H](O)[C@@H](C)[C@H](OC(C)=O)[C@@H]1C [RIFAMPIN] | – | – | – | 99 | 0.2 (≈ 0.243 µM)
24 | O=C(NNC(=S)Nc1cccc2ccccc12)c1cc(C23CC4CC(CC(C4)C2)C3)c2ccccc2n1 | Non-toxic | 15.8 | 6.25 (≈ 12.3 µM) | 44 | –
25 | COc1ccc(OC)c(NC(=S)NNC(=O)c2cc(C34CC5CC(CC(C5)C3)C4)c3ccccc3n2)c1 | Non-toxic | 2.82 | 6.25 (≈ 12.1 µM) | 81 | –
26 | O=C(NNC(=O)c1cc(C23CC4CC(CC(C4)C2)C3)c2ccccc2n1)c1ccc2ccccc2c1 | Non-toxic | 4.68 | 6.25 (≈ 13.1 µM) | 90 | –
27 | O=C(NNC(=S)Nc1cccc(Cl)c1Cl)c1cc(C23CC4CC(CC(C4)C2)C3)c2ccccc2n1 | Non-toxic | 4.17 | 6.25 (≈ 11.9 µM) | 74 | –
28 | COc1cc(NC(=O)NNC(=O)c2cc(C34CC5CC(CC(C5)C3)C4)c3ccccc3n2)cc(OC)c1OC | Non-toxic | 41.7 | 6.25 (≈ 11.8 µM) | 22 | –
29 | O=C(NNC(=S)Nc1cc(Cl)ccc1Cl)c1cc(C23CC4CC(CC(C4)C2)C3)c2ccccc2n1 | Non-toxic | 15.8 | 6.25 (≈ 11.9 µM) | 43 | –
30 | O=C(NNC(=O)c1cccs1)c1cc(C23CC4CC(CC(C4)C2)C3)c2ccccc2n1 | Non-toxic | 148 | 6.25 (≈ 14.5 µM) | 9 | –
31 | NNC(=O)c1ccncc1 [ISONIAZID] | – | – | – | – | 0.1 (≈ 0.729 µM)
32 | O=C(NNC(=O)c1ccco1)c1cc(C23CC4CC(CC(C4)C2)C3)c2ccccc2n1 | Non-toxic | – | 6.25 (≈ 15 µM) | 0 | –
33 | C=CCNC(=S)NNC(=O)c1cc(C23CC4CC(CC(C4)C2)C3)c2ccccc2n1 | Non-toxic | 4.07 | 6.25 (≈ 14.9 µM) | 77 | –
34 | O=C(NNC(=S)Nc1ccc([N+](=O)[O-])cc1Cl)c1cc(C23CC4CC(CC(C4)C2)C3)c2ccccc2n1 | Non-toxic | 0.49 | 6.25 (≈ 11.7 µM) | 96 | –
35 | Cc1ccc(NC(=S)NNC(=O)c2cc(C34CC5CC(CC(C5)C3)C4)c3ccccc3n2)cc1 | Non-toxic | 45.7 | 6.25 (≈ 13.3 µM) | 23 | –
36 | COc1ccc(NC(=O)NNC(=O)c2cc(C34CC5CC(CC(C5)C3)C4)c3ccccc3n2)cc1 | Non-toxic | 3.72 | 6.25 (≈ 13.3 µM) | 78 | –
37 | O=C(NNC(=O)N1CCOCC1)c1cc(C23CC4CC(CC(C4)C2)C3)c2ccccc2n1 | Non-toxic | 468 | 6.25 (≈ 14.4 µM) | 3 | –
38 | O=C(NNC(=O)c1cc(C23CC4CC(CC(C4)C2)C3)c2ccccc2n1)c1cccc(C(F)(F)F)c1 | Non-toxic | 5.75 | 6.25 (≈ 12.7 µM) | 69 | –
39 | CCCCCCCCCCC(=O)NNC(=O)c1cc(C23CC4CC(CC(C4)C2)C3)c2ccccc2n1 | Non-toxic | 26.9 | 6.25 (≈ 12.8 µM) | 32 | –
